Data taken from ChEMBL document CHEMBL4017470, “One drug for two targets: Biological evaluation of antiretroviral agents endowed with antiproliferative activity” (Bioorg Med Chem Lett, 2017).
≈ marks a conversion by molar mass, not a printed value.

Assays:
[1] = Selectivity index, ratio of IC50 for HEK293 cells to IC50 for human MCF7 cells; type: functional
[2] = Growth inhibition of BAEC after 2 days by MTT assay; type: cell-based; settings: Bos taurus, 48 h
[3] = test system: Human immunodeficiency virus 1; assay: Antiviral activity against HIV-1 NL4.3 infected in human TZM-b1 cells pretreated for 1 hr followed by viral infection measured after 2 days by CPRG assay; type: functional, cell-based; settings: Human immunodeficiency virus 1, NL4.3, TZM-b1
[4] = Selectivity index, ratio of IC50 for HEK293 cells to IC50 for human HT-29 cells; type: functional
[5] = test system: MCF7; assay: Growth inhibition of human MCF7 cells after 2 days by MTT assay; type: functional, cell-based; settings: MCF7, 48 h
[6] = test system: HT-29; assay: Down regulation of hTERT expression in human HT-29 cells assessed as hTERT expression level at 5 uM after 48 hrs by RT-qPCR analysis relative to control; type: functional
Outline: (§1)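 HT-29 cells were incubated 48 h with compound, with DMSO as the vehicle control and resveratrol as the positive control. Total RNA was extracted, reverse-transcribed to cDNA, and hTERT or c-Myc quantified by RT-qPCR. Expression was normalized to β-actin and given as % of the DMSO control (100%). At least three measurements per case; mean ± SEM; one-sample t-test.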

[7] = Cytotoxicity against human TZM-b1 cells by XTT assay; type: cell-based; settings: read-out: LD50 (the source's name)
[8] = Selectivity index, ratio of IC50 for HEK293 cells to IC50 for human Ramos cells; type: functional
[9] = test system: HT-29; assay: Growth inhibition of human HT-29 cells after 2 days by MTT assay; type: functional, cell-based; settings: HT-29, 48 h
[10] = test system: HEK293; assay: Growth inhibition of HEK293 cells after 2 days by MTT assay; type: cell-based; settings: Homo sapiens, HEK293, 48 h
[11] = Selectivity index, ratio of IC50 for BAEC cells to IC50 for human HT-29 cells; type: functional
[12] = Selectivity index, ratio of IC50 for BAEC cells to IC50 for human Ramos cells; type: functional
[13] = Selectivity index, ratio of IC50 for BAEC cells to IC50 for human MCF7 cells; type: functional
[14] = test system: HT-29; assay: Down regulation of c-Myc expression in human HT-29 cells assessed as c-Myc expression level at 5 uM after 48 hrs by RT-qPCR analysis relative to control; type: functional; outline: as §1
[15] = test system: Ramos; assay: Growth inhibition of human Ramos cells after 2 days by MTT assay; type: functional, cell-based; settings: 48 h
[16] = Metabolic stability in human liver microsomes at 50 uM measured after 60 mins in presence of NADPH generating system by LC-UV-MS method; type: ADME, microsome; settings: read-out: Stability
[17] = Aqueous solubility of the compound in water at 1 mg after 24 to 36 hrs by LC-MS/MS analysis; type: physicochemical
[18] = Apparent permeability of the compound in phosphate buffer at pH 7.4 by PAMPA; type: physicochemical
[19] = test system: HT-29; assay: Down regulation of hTERT expression in human HT-29 cells assessed as hTERT expression level at 1 uM after 48 hrs by RT-qPCR analysis relative to control; type: functional; outline: as §1
[20] = test system: HT-29; assay: Down regulation of c-Myc expression in human HT-29 cells assessed as c-Myc expression level at 1 uM after 48 hrs by RT-qPCR analysis relative to control; type: functional; outline: as §1
[21] = test system: HT-29; assay: Down regulation of c-Myc expression in human HT-29 cells assessed as c-Myc expression level at 20 uM after 48 hrs by RT-qPCR analysis relative to control; type: functional; outline: as §1
[22] = test system: HT-29; assay: Down regulation of hTERT expression in human HT-29 cells assessed as hTERT expression level at 20 uM after 48 hrs by RT-qPCR analysis relative to control; type: functional; outline: as §1

Row | Structure (SMILES) | Ratio IC50 [1] | IC50 [2] [µM] | IC50 [3] [µM] | Ratio IC50 [4] | IC50 [5] [µM] | CC50 [7] [µM] | Ratio IC50 [8] | IC50 [9] [µM] | IC50 [10] [µM] | Ratio IC50 [11] | Ratio IC50 [12] | Ratio IC50 [13] | IC50 [15] [µM] | Papp [18] [×10⁻⁶ cm/s] | Activity [19] [%] | Activity [20] [%] | also measured
1 | O=C1/C(=C/c2ccc(-c3cc(C(F)(F)F)ccc3Cl)o2)SC(=S)N1Cc1ccc(Cl)cc1 | 3.72 | 2.4 | 6.9 | 0.51 | 1.13 | > 50 | 1.1 | 8.3 | 4.2 | 0.29 | 0.63 | 2.12 | 3.8 |  |  |  | Activity [6]: 53%; Activity [14]: 100%
2 | Cc1nnc(C(=O)NC(C)(C)c2nc(C(=O)NCc3ccc(F)cc3)c(O)c(=O)n2C)o1 [RALTEGRAVIR] |  |  | 0.021 |  |  | > 50 |  |  |  |  |  |  |  |  |  |  | 
3 | O=C1N=C(N2CCOCC2)S/C1=C\c1ccc(-c2ccc(C(=O)O)c(O)c2)o1 | 2.52 | 76 | 13.4 | 23.04 | 21 | > 50 | 16.9 | 2.3 | 53 | 33.04 | 24.2 | 3.62 | 3.14 | 1.28 | 51 | 60 | remaining at 1 h, 50 µM [16]: 98.7%; solubility [17]: 9.7 µM (≈ 3.88 µg/mL)
4 | CC(C)NCC(O)COc1cccc2ccccc12 (stereo not drawn) [PROPRANOLOL] |  |  |  |  |  |  |  |  |  |  |  |  |  | 9.68 |  |  | 
5 | Cn1c(=O)c2c(ncn2C)n(C)c1=O [CAFFEINE] |  |  |  |  |  |  |  |  |  |  |  |  |  | < 0.1 |  |  | 
6 | O=C1/C(=C/c2ccc(-c3cc(C(F)(F)F)ccc3Cl)o2)SC(=S)N1Cc1ccc(F)cc1 | 2 | 2.2 | 17.3 | 0.52 | 1.2 | > 50 | 0.59 | 4.6 | 2.4 | 0.48 | 0.53 | 1.83 | 4.1 |  | 37 | 69 | 
7 | O=C(O)c1ccc(-c2ccc(/C=C3\SC(=S)N(CCc4ccc(Cl)c(Cl)c4)C3=O)o2)cc1O | <0.29 | 86 | 4.8 | <0.29 | > 100 | > 50 | <0.29 | > 100 | 29 | <0.86 | <0.86 | <0.86 | > 100 |  |  |  | 
8 | CCc1ccc(CCNC2=NC(=O)/C(=C/c3ccc(-c4ccc(C(=O)O)c(O)c4)o3)S2)cc1 | 0.76 | 20 | 1 | 0.13 | 4.5 | > 50 | 0.09 | 26 | 3.4 | 0.77 | 0.54 | 4.44 | 37 |  |  |  | Activity [21]: 67%; Activity [22]: 56%
9 | C[C@]12CC[C@H]3[C@@H](CCC4=CC(=O)CC[C@@]43C)[C@@H]1CC[C@@H]2O [TESTOSTERONE] |  |  |  |  |  |  |  |  |  |  |  |  |  |  |  |  | remaining at 1 h, 50 µM [16]: 76.2%
10 | O=C1N=C(Nc2ccc(F)c(Cl)c2)S/C1=C\c1ccc(-c2ccc(C(=O)O)c(O)c2)o1 | 0.92 | 25 | 1 | 10.91 | 13 | > 50 | 3.9 | 1.1 | 12 | 22.72 | 8 | 1.92 | 3.1 | 1.58 | 53 | 60 | remaining at 1 h, 50 µM [16]: 99.1%; solubility [17]: 11.8 µM (≈ 5.41 µg/mL)
11 | Oc1ccc(/C=C/c2cc(O)cc(O)c2)cc1 [RESVERATROL] |  | 57 |  |  | 34 |  |  | 137 | 17 |  |  |  | 37 |  | 28 | 47 | 
12 | O=C1N=C(NCCc2ccc(Cl)c(Cl)c2)S/C1=C\c1ccc(-c2ccc(C(=O)O)c(O)c2)o1 |  | > 100 | 1.8 |  | > 100 | > 50 |  | > 100 | > 100 |  |  |  | > 100 |  |  |  | 
